Results from ChEMBL document CHEMBL1146021, “Calcium channel antagonists discovered by a multidisciplinary approach” (J Med Chem, 2006).
Values belong to the molecule of their own block, whether it stands above or below them. Active and inactive are the calls of the source.

Columns and labels:
Cavia porcellus [1] = species on record: Cavia porcellus; test: Negative inotropic activity in guinea pig left atrium at 1 uM; type: functional, Cardiac atrium
How it was run: (§1)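 Guinea-pig left atria driven at 1 Hz (0.6-0.8 ms pulses, about 50% threshold voltage) in PSS, 35 °C, pH 7.4, 95% O2/5% CO2. Isometric tension recorded. Cumulative concentrations 0.01-100 μM in DMSO (≤0.3%), each to steady state. Percent decrease in developed tension, n = 4-6. EC50 by Probit analysis.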

Cavia porcellus [2] = species on record: Cavia porcellus; test: Vasorelaxant activity assessed as inhibition of calcium-induced contraction of potassium ion-depolarized guinea pig aortic strips at 100 uM; type: functional, Aorta; parameters: scale not given: the % may be the effect or the level left
How it was run: (§2)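 Helicoidal guinea-pig aortic strips in aerated PSS at 35 °C, contracted with 80 mM KCl (K+ substituted for Na+). At plateau (about 45 min), compounds added cumulatively at 0.1-500 μM in DMSO vehicle. Relaxation measured isometrically. IC50 by Probit analysis, n = 6-8.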

Cavia porcellus [3] = species on record: Cavia porcellus; test: Negative chronotropic activity in guinea pig right atrium at 50 uM; type: functional, Cardiac atrium
How it was run: (§3)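 Spontaneously beating guinea-pig right atria in PSS, 35 °C, pH 7.4, 95% O2/5% CO2. Cumulative concentrations 0.01-100 μM in DMSO (≤0.3% in bath), each to steady state. Rate decrease taken as percent of control (pretreatment 170-195 beats/min), n = 6-8. EC30 by Probit analysis.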

Cavia porcellus [4] = species on record: Cavia porcellus; test: Negative inotropic activity in guinea pig left atrium; type: functional; details: Cardiac atrium; how it was run: as §1
Cavia porcellus [5] = species on record: Cavia porcellus; test: Negative inotropic activity in guinea pig left atrium at 500 uM; type: functional, Cardiac atrium
Cavia porcellus [6] = species on record: Cavia porcellus; test: Negative chronotropic activity in guinea pig right atrium at 500 uM; type: functional, Cardiac atrium
Cavia porcellus [7] = species on record: Cavia porcellus; test: Cardiac activity in guinea pig heart measured as decrease in heart rate at 1 uM by ECG relative to control; type: functional; parameters: scale not given: the % may be the effect or the level left
How it was run: (§4)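 Langendorff-perfused isolated hearts from female guinea-pigs (300-400 g). Compounds given cumulatively at 0.001-1 μM, each step held to steady state (about 30 min). Read-outs: surface ECG (PR interval, heart rate), intraventricular balloon +(dP/dt)max and coronary perfusion pressure. Results given as percent change from basal at 1 μM, mean ± SEM.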

Cavia porcellus [8] = species on record: Cavia porcellus; test: Cardiac activity in guinea pig heart measured as decrease in left ventricular pressure at 1 uM relative to control; type: functional; parameters: scale not given: the % may be the effect or the level left; how it was run: as §4
Cavia porcellus [9] = species on record: Cavia porcellus; test: Negative chronotropic activity in guinea pig right atrium; type: functional; details: Cardiac atrium; how it was run: as §3
Cavia porcellus [10] = species on record: Cavia porcellus; test: Antagonist activity against calcium channel assessed as inhibition of carbachol-induced tonic contraction of guinea pig ileum longitudinal smooth muscle; type: functional
How it was run: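 Guinea-pig ileum longitudinal smooth muscle segments (2 cm), 300-400 mg resting tension, 37 °C, oxygenated Hepes-buffered PSS at pH 7.4, equilibrated 1 h. Two control carbachol curves run 30 min apart. Test agent (10 μM) added 30 min before the carbachol curve. Isometric inhibition expressed as percent of control.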

Cavia porcellus [11] = species on record: Cavia porcellus; test: Negative inotropic activity in guinea pig left ventricular papillary muscle; type: functional; details: Muscle tissue
Cavia porcellus [12] = species on record: Cavia porcellus; test: Antagonist activity against calcium channel assessed as inhibition of calcium-induced contraction of potassium ion-depolarized guinea pig ileum longitudinal smooth muscle at 50 uM; type: functional; parameters: scale not given: the % may be the effect or the level left
How it was run: (§5)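 Guinea-pig ileum longitudinal smooth muscle segments (2 cm) held at 300-400 mg resting tension, 37 °C, in oxygenated (100% O2) Hepes-buffered PSS at pH 7.4. Isometric contraction recorded. Inhibition expressed as percentage of control. Probit log concentration–response analysis, n = 6-8.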

[13] = biological target: T1, Voltage-dependent L-type calcium channel subunit alpha-1C (Rattus norvegicus, UniProt P22002); test: Inhibition of [3H]diltiazem binding to Sprague-Dawley rat cardiomyocytes
T1 sequence (P22002 whole entry, the tested form may be a part): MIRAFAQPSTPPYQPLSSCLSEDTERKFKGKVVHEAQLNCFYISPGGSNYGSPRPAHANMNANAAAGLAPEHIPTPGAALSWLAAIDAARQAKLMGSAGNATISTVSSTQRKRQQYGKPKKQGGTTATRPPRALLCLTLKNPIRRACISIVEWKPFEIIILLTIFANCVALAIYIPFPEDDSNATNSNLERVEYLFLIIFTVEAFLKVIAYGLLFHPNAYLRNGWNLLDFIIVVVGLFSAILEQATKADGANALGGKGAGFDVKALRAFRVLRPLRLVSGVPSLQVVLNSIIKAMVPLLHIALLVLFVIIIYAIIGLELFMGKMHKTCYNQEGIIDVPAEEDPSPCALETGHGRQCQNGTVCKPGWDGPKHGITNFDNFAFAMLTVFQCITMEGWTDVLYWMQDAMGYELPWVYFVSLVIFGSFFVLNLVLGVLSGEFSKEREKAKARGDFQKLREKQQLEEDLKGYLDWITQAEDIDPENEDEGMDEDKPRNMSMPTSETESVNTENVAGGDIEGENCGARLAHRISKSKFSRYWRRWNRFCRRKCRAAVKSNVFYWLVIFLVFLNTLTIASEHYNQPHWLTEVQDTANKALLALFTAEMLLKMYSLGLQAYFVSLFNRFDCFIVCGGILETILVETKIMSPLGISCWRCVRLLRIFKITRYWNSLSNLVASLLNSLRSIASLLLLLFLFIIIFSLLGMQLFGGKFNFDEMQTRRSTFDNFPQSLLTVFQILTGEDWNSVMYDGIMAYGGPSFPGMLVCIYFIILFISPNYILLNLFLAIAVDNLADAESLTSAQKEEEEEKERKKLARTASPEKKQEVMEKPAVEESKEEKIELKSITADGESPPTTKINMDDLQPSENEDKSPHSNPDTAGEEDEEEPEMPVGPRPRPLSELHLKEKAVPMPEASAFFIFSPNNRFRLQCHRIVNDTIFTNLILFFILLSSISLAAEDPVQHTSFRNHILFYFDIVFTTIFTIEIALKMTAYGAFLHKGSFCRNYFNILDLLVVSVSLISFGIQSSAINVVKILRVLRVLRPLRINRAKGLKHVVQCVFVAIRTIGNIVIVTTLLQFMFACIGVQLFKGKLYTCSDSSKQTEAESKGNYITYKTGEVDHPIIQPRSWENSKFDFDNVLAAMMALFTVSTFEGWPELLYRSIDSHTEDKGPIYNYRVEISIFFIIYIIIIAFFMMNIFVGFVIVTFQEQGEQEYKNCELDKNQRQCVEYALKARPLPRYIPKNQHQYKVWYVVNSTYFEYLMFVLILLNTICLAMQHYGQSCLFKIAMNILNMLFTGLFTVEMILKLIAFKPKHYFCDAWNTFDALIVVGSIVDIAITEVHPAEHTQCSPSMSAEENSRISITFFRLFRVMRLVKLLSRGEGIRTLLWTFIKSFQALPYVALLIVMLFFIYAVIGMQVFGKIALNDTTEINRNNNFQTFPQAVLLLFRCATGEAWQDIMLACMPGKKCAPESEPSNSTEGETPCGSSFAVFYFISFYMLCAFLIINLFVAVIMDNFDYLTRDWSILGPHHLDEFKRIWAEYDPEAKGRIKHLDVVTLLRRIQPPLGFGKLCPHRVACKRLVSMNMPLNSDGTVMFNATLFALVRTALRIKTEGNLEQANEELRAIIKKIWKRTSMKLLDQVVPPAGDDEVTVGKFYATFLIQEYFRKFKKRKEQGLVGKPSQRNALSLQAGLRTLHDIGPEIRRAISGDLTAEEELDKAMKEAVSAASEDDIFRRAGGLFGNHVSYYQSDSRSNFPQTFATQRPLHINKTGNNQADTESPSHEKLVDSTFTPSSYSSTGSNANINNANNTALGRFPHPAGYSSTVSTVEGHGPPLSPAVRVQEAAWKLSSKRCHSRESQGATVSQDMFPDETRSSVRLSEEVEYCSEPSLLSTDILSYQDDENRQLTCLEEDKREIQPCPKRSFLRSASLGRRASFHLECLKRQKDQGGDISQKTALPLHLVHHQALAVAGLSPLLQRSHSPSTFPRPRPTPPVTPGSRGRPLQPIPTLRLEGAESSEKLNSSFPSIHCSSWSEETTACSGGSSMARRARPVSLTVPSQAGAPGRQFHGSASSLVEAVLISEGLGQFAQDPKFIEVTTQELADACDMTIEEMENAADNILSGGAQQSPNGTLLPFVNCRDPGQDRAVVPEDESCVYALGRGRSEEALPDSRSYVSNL
How it was run: (§6)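 Cardiomyocytes from male Sprague-Dawley rats, isolated by Langendorff perfusion and stored frozen (200 μg per tube). Incubated with 5 nM [3H]diltiazem and test ligand (0.1 nM-100 μM) in 50 mM Tris pH 7.4, 25 °C, 90 min. Bound ligand separated by filtration. Nonspecific binding with 100 μM diltiazem. Triplicates. pIC50 from sigmoidal fit; Ki by Cheng-Prusoff.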

Cavia porcellus [14] = species on record: Cavia porcellus; test: Cardiac activity in guinea pig heart measured as prolongation of atrioventricular conduction time at 1 uM relative to control; type: functional; how it was run: as §4
Cavia porcellus [15] = species on record: Cavia porcellus; test: Negative inotropic activity in guinea pig left ventricular papillary muscle at 50 uM; type: functional, Muscle tissue
Cavia porcellus [16] = species on record: Cavia porcellus; test: Cardiac activity in guinea pig heart measured as decrease in coronary perfusion pressure at 1 uM relative to control; type: functional; parameters: scale not given: the % may be the effect or the level left; how it was run: as §4
Cavia porcellus [17] = species on record: Cavia porcellus; test: Negative inotropic activity in guinea pig left atrium at 50 uM; type: functional, Cardiac atrium; how it was run: as §1
Cavia porcellus [18] = species on record: Cavia porcellus; test: Antagonist activity against calcium channel assessed as inhibition of calcium-induced contraction of potassium ion-depolarized guinea pig ileum longitudinal smooth muscle; type: functional; how it was run: as §5
Cavia porcellus [19] = species on record: Cavia porcellus; test: Negative chronotropic activity in guinea pig right atrium at 10 uM; type: functional, Cardiac atrium; how it was run: as §3
Cavia porcellus [20] = species on record: Cavia porcellus; test: Negative chronotropic activity in guinea pig right atrium at 5 uM; type: functional, Cardiac atrium; how it was run: as §3
Cavia porcellus [21] = species on record: Cavia porcellus; test: Vasorelaxant activity assessed as inhibition of calcium-induced contraction of potassium ion-depolarized guinea pig aortic strips at 50 uM; type: functional, Aorta; parameters: scale not given: the % may be the effect or the level left; how it was run: as §2
Cavia porcellus [22] = species on record: Cavia porcellus; test: Negative chronotropic activity in guinea pig right atrium at 100 uM; type: functional, Cardiac atrium; details: in the assay text read “50 uM” for “100 uM”; how it was run: as §3
Cavia porcellus [23] = species on record: Cavia porcellus; test: Vasorelaxant activity assessed as inhibition of calcium-induced contraction of potassium ion-depolarized guinea pig aortic strips; type: functional; details: Aorta; how it was run: as §2
Cavia porcellus [24] = species on record: Cavia porcellus; test: Negative inotropic activity in guinea pig left atrium at 10 uM; type: functional, Cardiac atrium; how it was run: as §1
Cavia porcellus [25] = species on record: Cavia porcellus; test: Antagonist activity against calcium channel assessed as inhibition of calcium-induced contraction of potassium ion-depolarized guinea pig ileum longitudinal smooth muscle at 1 uM; type: functional; parameters: scale not given: the % may be the effect or the level left; how it was run: as §5
Cavia porcellus [26] = species on record: Cavia porcellus; test: Negative inotropic activity in guinea pig left ventricular papillary muscle at 10 uM; type: functional, Muscle tissue
Cavia porcellus [27] = species on record: Cavia porcellus; test: Cardiac activity in guinea pig heart measured as increase in coronary perfusion pressure at 1 uM relative to control; type: functional; how it was run: as §4
Cavia porcellus [28] = species on record: Cavia porcellus; test: Negative inotropic activity in guinea pig left atrium at 5 uM; type: functional, Cardiac atrium; how it was run: as §1
Cavia porcellus [29] = species on record: Cavia porcellus; test: Antagonist activity against calcium channel assessed as inhibition of calcium-induced contraction of potassium ion-depolarized guinea pig ileum longitudinal smooth muscle at 10 uM; type: functional; parameters: scale not given: the % may be the effect or the level left; how it was run: as §5
[30] = biological target: T1, Voltage-dependent L-type calcium channel subunit alpha-1C; test: Inhibition of [3H]diltiazem binding to Sprague-Dawley rat cardiomyocytes at 10 nM relative to control; details: read-out: Activity; how it was run: as §6

Compound: CCO[C@@]1(c2ccc(Br)cc2)SC=C(C)n2c1noc2=O
Activity (Cavia porcellus [1]): 47%
Activity (Cavia porcellus [2]): 7%
Activity (Cavia porcellus [3]): 15%

Compound: O=S(=O)(c1ccc(Cl)cc1)N(Cc1ccsc1)S(=O)(=O)c1ccc(Cl)cc1
EC50 (Cavia porcellus [4]): 2550 nM
Activity (Cavia porcellus [2]): 9%
Activity (Cavia porcellus [5]): 71%
Activity (Cavia porcellus [6]): 7%

Compound: COC(=O)[C@H]1SCCN1S(=O)(=O)c1ccc(Cl)cc1
EC50 (Cavia porcellus [4]): 1000 nM
Activity (Cavia porcellus [2]): 29%
Activity (Cavia porcellus [5]): 92%
Activity (Cavia porcellus [19]): 2%

Compound: O=C(c1ccccn1)c1conc1-c1c(Cl)cccc1Cl
EC50 (Cavia porcellus [4]): 990 nM
Activity (Cavia porcellus [2]): 25%
Activity (Cavia porcellus [20]): 21%
Activity (Cavia porcellus [17]): 81%

Compound: COC(=O)c1ccccc1-n1cccc1C(=O)C(Cl)(Cl)Cl
EC50 (Cavia porcellus [4]): 3910 nM
Activity (Cavia porcellus [2]): 20%
Activity (Cavia porcellus [22]): 33%
Activity (Cavia porcellus [5]): 76%

Compound: CSC1=NCCCN1S(=O)(=O)c1ccc(Cl)cc1
EC50 (Cavia porcellus [4]): 1330 nM
Activity (Cavia porcellus [2]): 57%
IC50 (Cavia porcellus [23]): 25100 nM
Activity (Cavia porcellus [24]): 92%
Activity (Cavia porcellus [19]): 5%

Compound: COc1ccc([C@@H]2Sc3ccccc3N(CCN(C)C)C(=O)[C@@H]2OC(C)=O)cc1 [DILTIAZEM]
Activity (Cavia porcellus [7]): 25%
Activity (Cavia porcellus [8]): 59%
EC30 (Cavia porcellus [9]): 70 nM
IC50 (Cavia porcellus [10]): 480 nM
Activity (Cavia porcellus [25]): 98%
EC50 (Cavia porcellus [11]): 1610 nM
Activity (Cavia porcellus [2]): 88%
Activity (Cavia porcellus [14]): 34%
Activity (Cavia porcellus [24]): 78%
Activity (Cavia porcellus [20]): 94%
Activity (Cavia porcellus [16]): 51%
EC50 (Cavia porcellus [18]): 110 nM
Activity (Cavia porcellus [26]): 82%

Second part, led by results:

IC50 (Cavia porcellus [10]): 34500 nM
EC50 (Cavia porcellus [4]): 313 nM
EC50 (Cavia porcellus [11]): 10200 nM
Ki [13]: 3020 nM
EC50 (Cavia porcellus [18]): 14200 nM
Compound: O=S(=O)(c1ccc(Cl)cc1)N(C1CCNCC1)C1CC1
Activity (Cavia porcellus [7]): 12%
Activity (Cavia porcellus [8]): 12%
EC30 (Cavia porcellus [9]): 480 nM
Activity (Cavia porcellus [2]): 19%
Activity (Cavia porcellus [12]): 89%
Activity (Cavia porcellus [14]): inactive
Activity (Cavia porcellus [15]): 78%
Activity (Cavia porcellus [3]): 64%
Activity (Cavia porcellus [16]): 13%
Activity (Cavia porcellus [17]): 76%

EC50 (Cavia porcellus [4]): 360 nM
Compound: O=S(=O)(c1ccc(Br)cc1)N1CCCCCC1
Activity (Cavia porcellus [2]): 33%
Activity (Cavia porcellus [3]): 4%
Activity (Cavia porcellus [17]): 91%

EC50 (Cavia porcellus [4]): 900 nM
Compound: CO/N=C/c1c(Sc2ccccc2C(=O)OC)nc2sccn12
Activity (Cavia porcellus [21]): 9%
Activity (Cavia porcellus [3]): 13%
Activity (Cavia porcellus [17]): 63%

IC50 (Cavia porcellus [10]): 8210 nM
EC50 (Cavia porcellus [4]): 310 nM
EC50 (Cavia porcellus [11]): 1380 nM
IC50 (Cavia porcellus [23]): 5620 nM
inhibition at 0.01 µM [30]: -24.8%
EC50 (Cavia porcellus [18]): 1180 nM
Compound: O=S(=O)(c1ccc(Cl)cc1)N1CCC[C@@H]1c1cccs1
Activity (Cavia porcellus [7]): inactive
Activity (Cavia porcellus [8]): 6%
Activity (Cavia porcellus [27]): 17%
Activity (Cavia porcellus [28]): 84%
Activity (Cavia porcellus [29]): 90%
Activity (Cavia porcellus [2]): 74%
Activity (Cavia porcellus [14]): 20%
Activity (Cavia porcellus [19]): 4%
Activity (Cavia porcellus [26]): 93%
